Data reported in ChEMBL document CHEMBL3774355, “Quinoxalinone (Part II). Discovery of (Z)-3-(2-(pyridin-4-yl)vinyl)quinoxalinone derivates as potent VEGFR-2 kinase inhibitors” (Bioorg Med Chem, 2016).

System: HeLa
Assay: Cytotoxicity against human HeLa cells assessed as growth inhibition after 24 hrs by MTT assay
Assay type: functional, cell-based
Settings: not given
Summary of the method: (§1)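 Cells seeded at 8000/well in RPMI-1640 with 10% heat-inactivated FBS and left to adhere 10 h. Compound then added in RPMI-1640 with 1% FBS and 0.1% DMSO for 24 h at 37 °C. MTT added for 4 h, formazan dissolved in DMSO, OD read at 590 nm. Inhibition calculated relative to control and zero-setting wells; IC50 derived from inhibition ratios; two experiments in triplicate.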

SMILES | IC50 [µM]
Cc1nc2ccccc2n(Cc2ccc(NC(=O)c3ccc(Cl)cc3)cc2)c1=O | > 100
Cc1ccc(NC(=O)COc2nc3ccccc3nc2/C=C\c2ccncc2)cc1 | > 100
COc1ccc(NC(=O)Cn2c(=O)c(/C=C\c3ccncc3)nc3ccccc32)cc1OC | > 100
O=C(Cn1c(=O)c(/C=C\c2ccncc2)nc2ccccc21)Nc1ccccc1 | > 100
COc1cc2nc(/C=C\c3ccncc3)c(=O)n(CC(=O)Nc3ccccc3)c2cc1OC | > 100
Cc1ccccc1NC(=O)Cn1c(=O)c(/C=C\c2ccncc2)nc2ccccc21 | > 100
Cc1ccc(Nc2nccc(N(C)c3ccc4c(C)n(C)nc4c3)n2)cc1S(N)(=O)=O [PAZOPANIB] | > 100
Cc1nc2ccccc2nc1OCC(=O)Nc1ccc(Cl)cc1 | > 100

System: not listed separately
Assay: Cytotoxicity against human BEAS2B cells assessed as growth inhibition after 24 hrs by MTT assay
Assay type: cell-based
Settings: BEAS-2B
Summary of the method: as §1

SMILES | IC50 [µM]
Cc1nc2ccccc2n(Cc2ccc(NC(=O)c3ccc(Cl)cc3)cc2)c1=O | > 100
Cc1ccc(NC(=O)COc2nc3ccccc3nc2/C=C\c2ccncc2)cc1 | > 100
COc1ccc(NC(=O)Cn2c(=O)c(/C=C\c3ccncc3)nc3ccccc32)cc1OC | > 100
O=C(Cn1c(=O)c(/C=C\c2ccncc2)nc2ccccc21)Nc1ccccc1 | > 100
COc1cc2nc(/C=C\c3ccncc3)c(=O)n(CC(=O)Nc3ccccc3)c2cc1OC | > 100
Cc1ccccc1NC(=O)Cn1c(=O)c(/C=C\c2ccncc2)nc2ccccc21 | > 100
Cc1ccc(Nc2nccc(N(C)c3ccc4c(C)n(C)nc4c3)n2)cc1S(N)(=O)=O [PAZOPANIB] | > 100
Cc1nc2ccccc2nc1OCC(=O)Nc1ccc(Cl)cc1 | > 100

System: K562
Assay: Cytotoxicity against human K562 cells assessed as growth inhibition after 24 hrs by MTT assay
Assay type: functional, cell-based
Settings: K562, 24 h
Summary of the method: as §1

SMILES | IC50 [µM]
Cc1nc2ccccc2n(Cc2ccc(NC(=O)c3ccc(Cl)cc3)cc2)c1=O | > 100
Cc1ccc(NC(=O)COc2nc3ccccc3nc2/C=C\c2ccncc2)cc1 | > 100
COc1ccc(NC(=O)Cn2c(=O)c(/C=C\c3ccncc3)nc3ccccc32)cc1OC | 55.2
O=C(Cn1c(=O)c(/C=C\c2ccncc2)nc2ccccc21)Nc1ccccc1 | 55.5
COc1cc2nc(/C=C\c3ccncc3)c(=O)n(CC(=O)Nc3ccccc3)c2cc1OC | > 100
Cc1ccccc1NC(=O)Cn1c(=O)c(/C=C\c2ccncc2)nc2ccccc21 | > 100
Cc1ccc(Nc2nccc(N(C)c3ccc4c(C)n(C)nc4c3)n2)cc1S(N)(=O)=O [PAZOPANIB] | 89.3
Cc1nc2ccccc2nc1OCC(=O)Nc1ccc(Cl)cc1 | > 100

System: not listed separately
Assay: Cytotoxicity against human PC3 cells assessed as growth inhibition after 24 hrs by MTT assay
Assay type: functional, cell-based
Settings: PC-3, 24 h
Summary of the method: as §1

SMILES | IC50 [µM]
Cc1nc2ccccc2n(Cc2ccc(NC(=O)c3ccc(Cl)cc3)cc2)c1=O | 39.6
Cc1ccc(NC(=O)COc2nc3ccccc3nc2/C=C\c2ccncc2)cc1 | > 100
COc1ccc(NC(=O)Cn2c(=O)c(/C=C\c3ccncc3)nc3ccccc32)cc1OC | > 100
O=C(Cn1c(=O)c(/C=C\c2ccncc2)nc2ccccc21)Nc1ccccc1 | > 100
COc1cc2nc(/C=C\c3ccncc3)c(=O)n(CC(=O)Nc3ccccc3)c2cc1OC | > 100
Cc1ccccc1NC(=O)Cn1c(=O)c(/C=C\c2ccncc2)nc2ccccc21 | > 100
Cc1ccc(Nc2nccc(N(C)c3ccc4c(C)n(C)nc4c3)n2)cc1S(N)(=O)=O [PAZOPANIB] | > 100
Cc1nc2ccccc2nc1OCC(=O)Nc1ccc(Cl)cc1 | 68

System: not listed separately
Assay: Cytotoxicity against human 3AO cells assessed as growth inhibition after 24 hrs by MTT assay
Assay type: functional, cell-based
Settings: not given
Summary of the method: as §1

SMILES | IC50 [µM]
Cc1nc2ccccc2n(Cc2ccc(NC(=O)c3ccc(Cl)cc3)cc2)c1=O | > 100
Cc1ccc(NC(=O)COc2nc3ccccc3nc2/C=C\c2ccncc2)cc1 | > 100
COc1ccc(NC(=O)Cn2c(=O)c(/C=C\c3ccncc3)nc3ccccc32)cc1OC | > 100
O=C(Cn1c(=O)c(/C=C\c2ccncc2)nc2ccccc21)Nc1ccccc1 | > 100
COc1cc2nc(/C=C\c3ccncc3)c(=O)n(CC(=O)Nc3ccccc3)c2cc1OC | 55.6
Cc1ccccc1NC(=O)Cn1c(=O)c(/C=C\c2ccncc2)nc2ccccc21 | 69.7
Cc1ccc(Nc2nccc(N(C)c3ccc4c(C)n(C)nc4c3)n2)cc1S(N)(=O)=O [PAZOPANIB] | 50.2
Cc1nc2ccccc2nc1OCC(=O)Nc1ccc(Cl)cc1 | > 100

System: MCF7
Assay: Cytotoxicity against human MCF7 cells assessed as growth inhibition after 24 hrs by MTT assay
Assay type: functional, cell-based
Settings: MCF7, 24 h
Summary of the method: as §1

SMILES | IC50 [µM]
Cc1nc2ccccc2n(Cc2ccc(NC(=O)c3ccc(Cl)cc3)cc2)c1=O | 47.6
Cc1ccc(NC(=O)COc2nc3ccccc3nc2/C=C\c2ccncc2)cc1 | 60.2
COc1ccc(NC(=O)Cn2c(=O)c(/C=C\c3ccncc3)nc3ccccc32)cc1OC | > 100
O=C(Cn1c(=O)c(/C=C\c2ccncc2)nc2ccccc21)Nc1ccccc1 | > 100
COc1cc2nc(/C=C\c3ccncc3)c(=O)n(CC(=O)Nc3ccccc3)c2cc1OC | > 100
Cc1ccccc1NC(=O)Cn1c(=O)c(/C=C\c2ccncc2)nc2ccccc21 | > 100
Cc1ccc(Nc2nccc(N(C)c3ccc4c(C)n(C)nc4c3)n2)cc1S(N)(=O)=O [PAZOPANIB] | 76.8
Cc1nc2ccccc2nc1OCC(=O)Nc1ccc(Cl)cc1 | > 100
